Most compounds without a hit are left out; they make up all but 2% or so of the library.
IMP-1 inh – IMP-1 metallo-beta-lactamase inhibitors, primary screen, biochemical, epi-absorbance readout, Pseudomonas aeruginosa enzyme; metallo-beta-lactamase IMP-1 (Pseudomonas aeruginosa); purified IMP-1, nitrocefin hydrolysis, epi-absorbance fluorescence; inhibition, % at 5.6 µM; 290,000 compounds, 0.45% hits;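 active = inhibition above the mean plus 3 SD of all compounds in the same screening run, cut at about 4.5% in these data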;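 note: 0% = IMP-1 with DMSO and 100% = DMSO wells lacking enzyme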
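System: Purified recombinant IMP-1 metallo-beta-lactamase enzyme | Measured by: Fluorescence quenching readout, ex 480/em 530 nm | Replication: Singlicate | Incubation: 15 min preincubation plus 25 min reaction at 25 °C | Evaluation: Percent inhibition from optical density relative to buffer-blank wells | Benchmarks: DMSO with and without IMP-1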
PvdQ inh – P. aeruginosa PvdQ acylase inhibitors, primary screen, biochemical, fluorescence, plate reader and imaging, single point; PvdQ acylase [Pseudomonas aeruginosa LESB58]; purified PvdQ acylase; inhibition, % at 10 µM; AID 488965, 2010; 340,000 compounds, 0.063% hits; in the data active = inhibition above about 30%, passing the limit was not always enough;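 note: 0% = vehicle neutral wells and 100% = reference inhibitor wells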
PLC-beta3 inh – human PLC-beta3 inhibitors, primary screen, biochemical, fluorescence | 1-phosphatidylinositol 4,5-bisphosphate phosphodiesterase beta-3 (Homo sapiens), Q01970 | Purified PLC-beta3, fluorogenic substrate | inhibition, % at 12.2 µM | 370,000 compounds, 0.18% hits | AID 720704, 2013; in the data active = inhibition above about 11%;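 note: 0% = median of compound wells on plate and 100% = full blocker control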
Target sequence (Q01970 whole entry, looked up): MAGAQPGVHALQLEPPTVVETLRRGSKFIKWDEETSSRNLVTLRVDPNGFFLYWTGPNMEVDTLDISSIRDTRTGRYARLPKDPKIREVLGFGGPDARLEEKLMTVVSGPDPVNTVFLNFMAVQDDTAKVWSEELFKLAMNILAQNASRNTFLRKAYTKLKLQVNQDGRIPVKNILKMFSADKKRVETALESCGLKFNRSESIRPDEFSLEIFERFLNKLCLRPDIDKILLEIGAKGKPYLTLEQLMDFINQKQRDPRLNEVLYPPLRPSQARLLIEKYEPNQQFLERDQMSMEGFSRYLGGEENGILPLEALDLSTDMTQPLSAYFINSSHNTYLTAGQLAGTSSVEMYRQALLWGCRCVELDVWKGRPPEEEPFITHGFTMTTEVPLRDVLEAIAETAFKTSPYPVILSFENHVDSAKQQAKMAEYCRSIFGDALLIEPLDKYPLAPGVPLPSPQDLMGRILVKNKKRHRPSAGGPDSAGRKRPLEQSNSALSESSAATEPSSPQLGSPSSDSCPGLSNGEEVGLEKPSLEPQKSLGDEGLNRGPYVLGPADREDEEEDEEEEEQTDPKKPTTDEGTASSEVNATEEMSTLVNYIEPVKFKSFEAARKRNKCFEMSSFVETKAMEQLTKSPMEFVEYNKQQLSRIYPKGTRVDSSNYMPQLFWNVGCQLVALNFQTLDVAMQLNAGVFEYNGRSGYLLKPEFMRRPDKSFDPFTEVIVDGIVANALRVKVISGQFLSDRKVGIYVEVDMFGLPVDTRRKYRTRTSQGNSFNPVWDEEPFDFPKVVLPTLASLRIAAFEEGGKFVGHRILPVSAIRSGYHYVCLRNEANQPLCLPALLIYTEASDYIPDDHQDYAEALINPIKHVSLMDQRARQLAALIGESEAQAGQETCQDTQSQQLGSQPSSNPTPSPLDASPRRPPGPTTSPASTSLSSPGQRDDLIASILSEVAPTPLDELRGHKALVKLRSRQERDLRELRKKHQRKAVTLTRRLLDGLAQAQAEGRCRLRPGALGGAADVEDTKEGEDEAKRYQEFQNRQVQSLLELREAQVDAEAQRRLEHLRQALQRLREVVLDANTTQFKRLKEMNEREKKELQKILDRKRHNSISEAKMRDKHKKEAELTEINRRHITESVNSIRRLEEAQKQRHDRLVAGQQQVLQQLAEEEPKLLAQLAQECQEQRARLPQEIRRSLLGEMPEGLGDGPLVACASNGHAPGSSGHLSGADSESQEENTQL
VIM-2 inhibitor – VIM-2 metallo-beta-lactamase inhibitors, primary screen, biochemical, epi-absorbance readout, Pseudomonas aeruginosa enzyme. inhibition, % at 5.6 µM. 290,000 compounds, 0.89% hits. purified VIM-2, nitrocefin hydrolysis, epi-absorbance fluorescence;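 active = inhibition above the mean of all tested compounds plus 3 SD, cutoff set per screening run, cut at about 7.5% in these data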;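 note: red hydrolysis product quenches plate fluorescence so inhibitors raise well fluorescence; 0% = enzyme with DMSO and 100% = DMSO without enzyme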
PLC-gamma1 inh – PLC-gamma1 enzyme inhibitors, primary screen, biochemical, fluorescence, purified enzyme; fluorogenic substrate; inhibition, % at 12.2 µM; 370,000 compounds, 0.84% hits; AID 720700, 2013
PLCg1 ctr – PLC-gamma1 enzyme inhibitors, counter-screen for PLC-beta3 inhibitor project, biochemical, fluorescence | AID 743258, 2014 | inhibition, % at 12.3 µM | 3,300 compounds, 3.1% hits | shares compounds with PLC-gamma1 inh | purified PLC-gamma1, fluorogenic substrate
PLCbeta3 conf – PLC-beta3 inhibitor confirmation, biochemical, fluorescence, purified enzyme. shares compounds with PLC-gamma1 inh. inhibition, % at 12.3 µM. 3,300 compounds, 1% hits. fluorogenic substrate fluorescence. AID 743261, 2014; in the data active = inhibition above about 11%
Active calls of the source: *. Cut-off read from the data, not from the text of the source, unless noted: active = inhibition above about 9.5%; inactive = the rest.

Results for N#CC1=C(c2ccccc2)/C(=C/c2ccccc2)OC1=O ?
IMP-1 inh: -2.6; PvdQ inh: 10.2; PLC-beta3 inh: -5.9; VIM-2 inhibitor: -1.4; PLC-gamma1 inh: -5.6

What do the screens show for `CCCNC(=O)C1(C)CCCN(C(=O)CN2C(=O)c3ccccc3C2=O)C1` (stereo unspecified)?
PLC-beta3 inh: -6.2; PLC-gamma1 inh: 10.0*; PLCg1 ctr: -2.9; PLCbeta3 conf: 0.8

How did CCC[C@@H](/C=C/C(=O)OC(C)(C)C)Sc1ccc(N)cc1 do in these assays?
PLC-beta3 inh: -0.2; PLC-gamma1 inh: 0.6

How did Cc1ccc(Cn2c(=N)c(C(=O)NC3CCCCC3)cc3c(=O)n4ccccc4nc32)cc1 do in these assays?
IMP-1 inh: -2.0; PvdQ inh: -7.7; PLC-beta3 inh: -124.6; VIM-2 inhibitor: 1.8; PLC-gamma1 inh: -95.1

Results for O=c1c2cc3cccnc3nc2ncn1Cc1cccs1 ?
PLC-beta3 inh: -29.4; PLC-gamma1 inh: -20.6

Results for Cc1cc(C)nc(SCCn2c(N3CCCCC3)nc3c2c(=O)n(C)c(=O)n3C)n1 ?
IMP-1 inh: -3.5; PvdQ inh: -6.3; PLC-beta3 inh: 7.8; VIM-2 inhibitor: -4.3; PLC-gamma1 inh: 9.6*; PLCg1 ctr: -2.8; PLCbeta3 conf: -1.2

What do the screens show for `CN(C)S(=O)(=O)c1ccc(C(=O)NCCSc2ccc(Br)cc2)cc1`?
IMP-1 inh: -2.7; PvdQ inh: 9.2; PLC-beta3 inh: 3.7; VIM-2 inhibitor: -2.5; PLC-gamma1 inh: 10.4*; PLCg1 ctr: -3.1; PLCbeta3 conf: 3.4

How did Cc1ccc(CNC(=O)CCCC(=O)O)cc1 do in these assays?
IMP-1 inh: 0.2; PvdQ inh: -11.7; PLC-beta3 inh: 10.8*; VIM-2 inhibitor: -0.3; PLC-gamma1 inh: 5.3; PLCg1 ctr: -5.6; PLCbeta3 conf: -2.0

How did CN(Cc1ccccc1)C(=O)OCc1cn(Cc2ccccc2)nn1 do in these assays?
PLC-beta3 inh: 2.1; PLC-gamma1 inh: 1.4

What do the screens show for `C=CCC[C@@H](Cc1ccc(F)cc1)C(=O)OC[C@@H](Cc1c[nH]c2ccccc12)NC(=O)[C@@H](CC=C)CC(=O)NCCO`?
PvdQ inh: -6.1; PLC-beta3 inh: 6.1; PLC-gamma1 inh: 4.0

What do the screens show for `C=CC[C@@H](CC(=O)N(CCO)Cc1ccccc1)C(=O)N[C@@H](C)COC(=O)[C@@H](CC=C)CC(=O)OC(C)(C)C`?
PvdQ inh: -11.8; PLC-beta3 inh: 7.8; PLC-gamma1 inh: 11.2*; PLCg1 ctr: 3.3; PLCbeta3 conf: 3.1

How did CCC(C)(C)NC(=O)C(c1ccc(OC)cc1)N(C(=O)CCC(=O)Nc1cc(C)on1)C1CC1 (stereo unspecified) do in these assays?
IMP-1 inh: -1.1; PvdQ inh: 6.0; PLC-beta3 inh: 2.3; VIM-2 inhibitor: -0.2; PLC-gamma1 inh: 10.7*; PLCg1 ctr: -3.3; PLCbeta3 conf: 0.4

Results for CCCCCCCCN1C(=O)N(Cc2ccc(OC)cc2)S(=O)(=O)c2ccc(F)cc21 ?
PLC-beta3 inh: 0.4; PLC-gamma1 inh: -2.1

Results for CCOc1ccc(S(=O)(=O)Nc2cc(Cl)ccc2O)cc1 ?
IMP-1 inh: -3.0; PvdQ inh: 7.2; PLC-beta3 inh: 0.2; VIM-2 inhibitor: -0.1; PLC-gamma1 inh: 13.2*; PLCg1 ctr: -2.0; PLCbeta3 conf: -3.5

What do the screens show for `COc1cc(OC)nc(Nc2nc(C(N)CCc3ccccc3)cs2)n1` (stereo unspecified)?
PLC-beta3 inh: 2.5; PLC-gamma1 inh: 10.5*; PLCg1 ctr: -9.4; PLCbeta3 conf: -3.5

Results for Cc1nn(-c2ccccc2)c(N)c1N=Nc1cccnc1 ?
IMP-1 inh: -4.5; PvdQ inh: 4.3; PLC-beta3 inh: 10.9*; VIM-2 inhibitor: 0.9; PLC-gamma1 inh: 5.7; PLCg1 ctr: 5.3; PLCbeta3 conf: 6.8

What do the screens show for `COCCNC(=O)c1ccc2c(Cl)c3c(nc2c1)CCC3`?
IMP-1 inh: -3.0; PvdQ inh: 12.3; PLC-beta3 inh: -8.7; VIM-2 inhibitor: 2.9; PLC-gamma1 inh: 5.8

Results for O=S1(=O)c2ccc(N3CCSCC3)cc2Oc2ccccc2CN1Cc1cn(Cc2ccc(F)cc2)nn1 ?
PLC-beta3 inh: -0.3; PLC-gamma1 inh: -2.1

Results for Nc1nc(=O)n([C@@H]2CS[C@H](CO)O2)cc1F ?
PLC-beta3 inh: 13.8*; PLC-gamma1 inh: 14.2*; PLCg1 ctr: -0.9; PLCbeta3 conf: -0.9

What do the screens show for `CCCCNC(=O)C[C@H]1C[C@@]2(C(=O)OC)C(=C[C@H](C3CCCC3)O[C@@H]2C)N(Cc2cccc3ccccc23)C1=O`?
PLC-beta3 inh: 4.7; PLC-gamma1 inh: 6.3

How did O=C(Nc1ccccc1)N1CCCC(c2nc(-c3cccs3)no2)C1 (stereo unspecified) do in these assays?
IMP-1 inh: -2.8; PvdQ inh: -8.1; VIM-2 inhibitor: -0.7

Results for CC(C)CC(=O)OCc1cn(-c2ccccc2)nn1 ?
IMP-1 inh: -0.3; PvdQ inh: -11.9; PLC-beta3 inh: 5.5; VIM-2 inhibitor: -1.0; PLC-gamma1 inh: 14.9*; PLCg1 ctr: -3.8; PLCbeta3 conf: -0.7

What do the screens show for `O=C(Nc1cccc(OC(F)(F)F)c1)C1Cc2c(-c3cccc(F)c3)ccnc2O1` (stereo unspecified)?
PLC-beta3 inh: -12.0; PLC-gamma1 inh: 12.5*; PLCg1 ctr: -5.8; PLCbeta3 conf: -5.2

What do the screens show for `O=C1COc2ccc(C(=O)COC(=O)CCCOc3ccccc3)cc2N1`?
PLC-beta3 inh: 11.1*; PLC-gamma1 inh: 1.2; PLCg1 ctr: -5.8; PLCbeta3 conf: -3.4

Results for Cn1c(=O)c2[nH]c(N=NN3CCCCC3)nc2n(C)c1=O ?
PvdQ inh: -7.9; PLC-beta3 inh: 5.6; PLC-gamma1 inh: 2.8

What do the screens show for `NS(=O)(=O)c1ccc(CCNC(=O)C2CCCCN2S(=O)(=O)c2ccccc2)cc1` (stereo unspecified)?
IMP-1 inh: -1.6; PvdQ inh: -2.0; PLC-beta3 inh: 3.8; VIM-2 inhibitor: -3.1; PLC-gamma1 inh: 12.8*; PLCg1 ctr: -6.0; PLCbeta3 conf: -1.9

Screening results: PubChem, several laboratories
